The array DNA melting data of Ke et al. (doi:10.1101/2024.01.08.574731)

Columns and labels:
[1] = folding enthalpy; higher = less favourable; fluorescence melt of hairpins on a sequencing array, two-state fit; conditions: sodium 0.088 M
Procedure, shortened: (§1)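 In 50 mM Na-HEPES pH 8.0 containing 25 mM NaCl, hairpins from the library on a sequenced MiSeq flow cell were imaged for Cy3 fluorescence at 2.5 °C steps up to 60 °C, with Cy3 and quencher oligos annealed. After normalisation to pre-quench Cy3 and to control constructs, two-state fits with bootstrapping gave melting temperature and folding enthalpy. Four replicates were combined by inverse-variance weighting, and fitted temperatures were shifted up by 9.35 °C to match UV melts.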

[2] = melting temperature; fluorescence melt of hairpins on a sequencing array, two-state fit, raised by 9.35 °C to match UV melts; conditions: sodium 0.088 M
Procedure, shortened: as §1

Row | Sequence | folding enthalpy [1] | Tm [2]
1 | GATCTCTGCGAGATC ((((((...)))))) | -19.3 kcal/mol | 52.8 °C
2 | GATCTCTGCTGAGATC ((((((....)))))) | -45.9 kcal/mol | 53.7 °C
3 | GATCTCTTCCGAGATC ((((((....)))))) | -37 kcal/mol | 52.3 °C
4 | GATCTCTTCGAGATC ((((((...)))))) | -36.9 kcal/mol | 55.4 °C
5 | GATCTGAAAAGATC (((((....))))) | -28.2 kcal/mol | 45.6 °C
6 | GATCTGAAATCAGATC ((((((....)))))) | -36.1 kcal/mol | 45.1 °C
7 | GATCTGAACACAGATC ((((((....)))))) | -34.7 kcal/mol | 48.4 °C
8 | GATCTGAATTCAGATC ((((((....)))))) | -41.6 kcal/mol | 50.2 °C
9 | GATCTGACCCCAGATC ((((((....)))))) | -34.3 kcal/mol | 45.8 °C
10 | GATCTGACCGCAGATC ((((((....)))))) | -27.4 kcal/mol | 48 °C
11 | GATCTGACGGCAGATC ((((((....)))))) | -49.4 kcal/mol | 51.4 °C
12 | GATCTGACTCAGATC ((((((...)))))) | -33.7 kcal/mol | 46.8 °C
13 | GATCTGAGACAGATC ((((((...)))))) | -42.3 kcal/mol | 46.8 °C
14 | GATCTGAGGCCAGATC ((((((....)))))) | -35.8 kcal/mol | 47.1 °C
15 | GATCTGAGTCAGATC ((((((...)))))) | -36.5 kcal/mol | 47.5 °C
16 | GATCTGATATCAGATC ((((((....)))))) | -40.1 kcal/mol | 51 °C
17 | GATCTGATGCAGATC ((((((...)))))) | -34.5 kcal/mol | 48 °C
18 | GATCTGATGTCAGATC ((((((....)))))) | -53.1 kcal/mol | 49.1 °C
19 | GATCTGATTTCAGATC ((((((....)))))) | -34.4 kcal/mol | 51.4 °C
20 | GATCTGCAAGCAGATC ((((((....)))))) | -40.2 kcal/mol | 57.6 °C

Row | Sequence | folding enthalpy [1] | Tm [2]
21 | GATCTGCACCAGATC ((((((...)))))) | -41.8 kcal/mol | 47.9 °C
22 | GATCTGCAGCAGATC ((((((...)))))) | -35 kcal/mol | 49.2 °C
23 | GATCTGCAGTCAGATC ((((((....)))))) | -34.5 kcal/mol | 49.2 °C
24 | GATCTGCCACCAGATC ((((((....)))))) | -35.1 kcal/mol | 48.7 °C
25 | GATCTGCCTCCAGATC ((((((....)))))) | -32.6 kcal/mol | 46.3 °C
26 | GATCTGCCTGCAGATC ((((((....)))))) | -43.3 kcal/mol | 62.6 °C
27 | GATCTGCTACAGATC ((((((...)))))) | -29.6 kcal/mol | 49.6 °C
28 | GATCTGCTATCAGATC ((((((....)))))) | -35.3 kcal/mol | 49.6 °C
29 | GATCTGCTGGCAGATC ((((((....)))))) | -43.6 kcal/mol | 62.5 °C
30 | GATCTGCTTGCAGATC ((((((....)))))) | -40.1 kcal/mol | 67.3 °C
31 | GATCTGGAACAGATC ((((((...)))))) | -37.7 kcal/mol | 58.8 °C
32 | GATCTGGAACCAGATC ((((((....)))))) | -38.5 kcal/mol | 53.9 °C
33 | GATCTGGACTCAGATC ((((((....)))))) | -46.3 kcal/mol | 53.1 °C
34 | GATCTGGCCCAGATC ((((((...)))))) | -35.1 kcal/mol | 49.7 °C
35 | GATCTGGCCCCAGATC ((((((....)))))) | -49.3 kcal/mol | 52.9 °C
36 | GATCTGGCCTCAGATC ((((((....)))))) | -41.7 kcal/mol | 51.7 °C
37 | GATCTGGCTCCAGATC ((((((....)))))) | -39.4 kcal/mol | 53.1 °C
38 | GATCTGGGAAACCGGATC ((((.((....)).)))) | -44.8 kcal/mol | 49.8 °C
39 | GATCTGGGACCAGATC ((((((....)))))) | -43.4 kcal/mol | 54.7 °C
40 | GATCTGGGGACAGATC ((((((....)))))) | -31.4 kcal/mol | 54.3 °C
